The source of these data is ChEMBL document CHEMBL4041494, “Simple synthesis of endophenazine G and other phenazines and their evaluation as anti-methicillin-resistant Staphylococcus aureus agents” (Eur J Med Chem, 2017).

Test [1] concerns Staphylococcus aureus. As to the kind of experiment: Antibacterial activity against methicillin-resistant Staphylococcus aureus LAC JE2 after 24 hrs by broth microdilution assay. It counts as functional. The following applies: LAC JE2, 24 h. The gist of the method:
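Broth microdilution per ASM Clinical Microbiology Procedures Handbook (3rd ed.). Compound stock at pH 7, serial 2-fold dilutions in cation-adjusted Mueller Hinton II broth with 5% DMSO. Inoculum from direct colony suspension at 0.5 McFarland, 10 ul per well. Static incubation at 37°C for 24 h. MIC is the lowest concentration with no visible growth. Vancomycin positive control, medium-only negative control.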
Background: In broth dilution the organism is exposed to a series of concentrations in liquid medium.

Test [2] deals with Staphylococcus aureus. The test is described as follows: Induction of membrane disruption in methicillin-resistant Staphylococcus aureus LAC JE2 at 1 to 10 times MIC measured at 15 mins interval for 4 hrs by propidium iodide staining based fluorescence assay. It is filed as functional. The gist of the method: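 S. aureus JE2 resuspended in PBS to OD600 1.0 and treated with 1X, 2X or 10X MIC. Propidium iodide fluorescence (RFU) read in a plate reader every 15 min for 4 h.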

Test [3] concerns Staphylococcus aureus. The test is described as follows: Induction of membrane disruption in methicillin-resistant Staphylococcus aureus LAC JE2 at 1 to 10 times MIC by propidium iodide staining based confocal microscopic method. It counts as functional.
The species named for the next test is Equus caballus. As to the kind of experiment: Induction of equine heart cytochrome-c reduction at 25 to 100 uM measured for 900 sec at 30 sec time interval in presence of NADPH by photospectrometric method. It counts as functional. The gist of the method:
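Compound stock 10 mM in 95% DMSO/5% 0.1 M NaOH, diluted in DPBS to 200 μM and serially diluted, keeping 5% DMSO/NaOH. NADPH 100 μM, then cytochrome c 20 μM added. Absorbance at 550 nm read, with 700 nm as baseline correction. Controls: cyt-c alone, cyt-c plus NADPH, and buffer alone.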

Test [4] can be described thus: Induction of ROS generation at 0.11 to 0.55 mM measured for 500 sec at 30 sec time interval in presence of NADPH by ABDA staining based photospectrometric method. The gist of the method: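 Compound 10 mM in 95% DMSO/5% 0.1 M NaOH, serially diluted keeping 5% DMSO/NaOH in DPBS. NADPH 100 μM and ABDA 5 μM final added. Superoxide followed as ABDA decay at 479 nm. Triplicate per concentration. Controls: ABDA alone in buffer, and buffer alone.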

Test [5] is described as follows: Induction of ROS generation by HPF staining based flow cytometry. For orientation: In flow cytometry, cells or beads pass a laser one at a time.
For test [6], the system named is Staphylococcus aureus. The test is described as follows: Bacteriostatic activity against methicillin-resistant Staphylococcus aureus LAC JE2 at 10 times MIC by serial dilution method. It counts as functional. The gist of the method: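 Overnight culture diluted 1:1000 into fresh CAMHB and grown 2 h at 37°C with agitation. 1-ml aliquots then treated with 10X MIC of compound. Samples taken every 2 h, and viability counted by serial dilution and plating on tryptic soy agar.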

Another test relates to HaCaT. The test is described as follows: Cytotoxicity against human HaCaT cells assessed as reduction in cell viability by CellTiter blue assay. It is filed as cell-based. The gist of the method:
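HaCaT keratinocytes. Compound dissolved in 2:3 NaOH (0.01 M)/DMSO, diluted in DMEM with 10% FBS and 1% penicillin-streptomycin to 4 mM top concentration (3% DMSO), then serially diluted in DMEM. Viability read by CellTiter-Blue, following resazurin absorbance change on a spectrophotometer. Absorbance plotted against concentration and IC50 calculated.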

Test [7] concerns Staphylococcus aureus. As to the kind of experiment: Antibacterial activity against methicillin-resistant Staphylococcus aureus after 24 hrs by broth microdilution assay.

In brackets after ≈: the same amount, converted by molar mass. Activity calls are given as the source filed them. No cut-off for these calls is given here.

For orientation: MIC means the least concentration at which growth counts as inhibited. Read a high MIC as a less susceptible organism. As a reminder, the IC50 is the concentration that gives 50% inhibition. For the molecule `CC(C)(O)/C=C/c1cccc2nc3cccc(C(=O)O)c3nc12`, in the test on Staphylococcus aureus [1], the minimum inhibitory concentration (MIC) turned out to be 32 µg/mL (≈ 104 µM). Further, the outcome (with Staphylococcus aureus [2]; in the test on Staphylococcus aureus [3]; in test [4]; in test [5]) was inactive. Besides, the result in the test filed under Equus caballus and in the test on Staphylococcus aureus [6] was Active. In addition, the IC50 with HaCaT worked out at 306 µM.
`NC(=O)c1cccc2nc3cccc(F)c3nc12` gave a minimum inhibitory concentration (MIC) against Staphylococcus aureus [1] greater than 128 µg/mL.
`COC(=O)c1cccc2nc3c(Br)cccc3nc12` yielded an MIC in the test on Staphylococcus aureus [1] greater than 128 µg/mL.
On to `CN(C)C(=O)c1cccc2nc3cccc(/C=C/C(C)(C)O)c3nc12`, for which the MIC with Staphylococcus aureus [1] is greater than 128 µg/mL.
As to `Cc1cccc2nc3cccc(C(=O)O)c3nc12`, inhibition of growth against Staphylococcus aureus [1] (MIC) required 32 µg/mL (≈ 134 µM).
Same read-out and setting: the figure for `COC(=O)c1cccc2nc3c(/C=C/C(C)(C)O)cccc3nc12` is 128 µg/mL (≈ 397 µM).
On the same count and under the same terms, the figure for `CC(C)(O)/C=C/c1cccc2nc3c(C(=O)O)cccc3nc12` is 128 µg/mL (≈ 415 µM).
Still for that read-out and setting: as for `O=C(O)c1cccc2nc3cccc(Cl)c3nc12`, the figure is 16 µg/mL (≈ 61.9 µM); as for `CC(C)(O)/C=C/c1cccc2nc3cccc(C#N)c3nc12`, 128 µg/mL (≈ 442 µM).
The molecule `NC(=O)c1cccc2nc3ccccc3nc12` showed a minimum inhibitory concentration (MIC) with Staphylococcus aureus [7] of 64 µg/mL (≈ 287 µM).
Turning to `CN(C)C(=O)c1cccc2nc3cccc(Br)c3nc12`, the MIC with Staphylococcus aureus [1] is greater than 128 µg/mL.
Same read-out and setting: as for `COC(=O)c1cccc2nc3cccc(C)c3nc12`, the figure is 64 µg/mL (≈ 254 µM); as for `O=C(O)c1cccc2nc3cc(Br)ccc3nc12`, 64 µg/mL (≈ 211 µM).
In the case of `CC(C)(O)CCc1cccc2nc3cccc(C(=O)O)c3nc12`, the MIC against Staphylococcus aureus [1] is 64 µg/mL (≈ 206 µM).
As to `COC(=O)c1cccc2nc3ccccc3nc12`, 128 µg/mL (≈ 537 µM) was the least that counted as inhibitory against Staphylococcus aureus [7] (MIC).
Molecule `CS(=O)(=O)NC(=O)c1cccc2nc3cccc(Br)c3nc12` showed a minimum inhibitory concentration (MIC) with Staphylococcus aureus [1] of 4 µg/mL (≈ 10.5 µM). Further, the IC50 in the test on HaCaT was found to be 118 µM.
On to `COC(=O)c1cccc2nc3cccc(/C=C/C(C)(C)O)c3nc12`, for which it took 128 µg/mL (≈ 397 µM) to inhibit growth against Staphylococcus aureus [1] (MIC).
The molecule `CN(C)C(=O)c1cccc2nc3c(/C=C/C(C)(C)O)cccc3nc12` came in with an MIC against Staphylococcus aureus [1] greater than 128 µg/mL. The outcome in the test listed under Equus caballus was Active.
Consider `O=C(O)c1cccc2nc3cccc(Br)c3nc12`, for which the MIC with Staphylococcus aureus [1] worked out at 32 µg/mL (≈ 106 µM). Besides, the 50% inhibitory concentration (IC50) in the test on HaCaT is 345 µM.
In the case of `O=C(O)c1cccc2nc3ccccc3nc12` [PHENAZINE-1-CARBOXYLIC ACID], in the test on Staphylococcus aureus [7], inhibition of growth (MIC) required 64 µg/mL (≈ 285 µM).
In turn, `COC(=O)c1cccc2nc3cccc(Br)c3nc12` had an MIC in the test with Staphylococcus aureus [1] of 128 µg/mL (≈ 404 µM).
The same measure, in the same setting: as for `N#Cc1cccc2nc3cccc(Br)c3nc12`, the figure is greater than 128 µg/mL; as for `O=C(O)c1cccc2nc3c(Br)cccc3nc12`, 128 µg/mL (≈ 422 µM).
Molecule `CS(=O)(=O)NC(=O)c1cccc2nc3cccc(Cl)c3nc12` yielded an MIC in the test with Staphylococcus aureus [1] of 2 µg/mL (≈ 5.96 µM). The result (in the test with Staphylococcus aureus [2]; with Staphylococcus aureus [3]; in test [4]; in test [5]) was inactive. The outcome in the test listed under Equus caballus and in the test with Staphylococcus aureus [6] was Active. Besides, the IC50 in the test on HaCaT was determined as 193 µM.
`O=C(O)c1cccc2nc3cccc(F)c3nc12`: the MIC in the test with Staphylococcus aureus [1] came out at 64 µg/mL (≈ 264 µM).
